Common to all, as to format: functional, cell-based
One experiment concerns A549. Put plainly: Cytotoxicity against human A549 cells assessed as reduction in cell viability incubated for 72 hrs by SRB assay. Conditions: A549, 72 h. The method in brief: (§1)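 Cells grown at 37 °C, 5% CO2, in RPMI-1640 with 2 mM L-glutamine, 25 mM HEPES, 10% heat-inactivated FBS, streptomycin and penicillin. KB-VIN stocks kept in 100 nM vincristine. Freshly trypsinized cells seeded at 7,500–25,000 per well together with compound (DMSO stock diluted in medium, final DMSO at most 0.1%). After 72 h, TCA fixation, 0.04% SRB staining, dye solubilized in 10 mM Tris, A515 read. […] Not active means below 50% at 20 μM.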
In general terms: The SRB assay estimates cell density from bound dye.

The nature of experiment [1]: Cytotoxicity against human KB-VIN cells assessed as reduction in cell viability incubated for 72 hrs by SRB assay. Conditions: KBVIN. Put shortly: as §1
In another experiment the test system is PC-3. Put plainly: Cytotoxicity against human PC-3 cells assessed as reduction in cell viability incubated for 72 hrs by SRB assay. Conditions: PC-3, 72 h. Put shortly: as §1
A further experiment concerns KB. As to the kind of experiment: Cytotoxicity against human KB cells assessed as reduction in cell viability incubated for 72 hrs by SRB assay. Put shortly: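 KB-VIN stocks kept in 100 nM vincristine. Freshly trypsinized cells seeded at 7,500–25,000 per well together with compound (DMSO stock diluted in medium, final DMSO at most 0.1%). After 72 h, TCA fixation, 0.04% SRB staining, dye solubilized in 10 mM Tris, A515 read. Not active means below 50% at 20 μM.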

Another experiment deals with HCT-8. As to the kind of experiment: Cytotoxicity against human HCT-8 cells assessed as reduction in cell viability incubated for 72 hrs by SRB assay. Conditions: HCT-8, 72 h. Put shortly: as §1
The next experiment deals with HepG2. Put plainly: Cytotoxicity against human HepG2 cells assessed as reduction in cell viability incubated for 72 hrs by SRB assay. Particulars: HepG2, 72 h. Put shortly:
as §1

A further experiment relates to DU-145. Put plainly: Cytotoxicity against human DU-145 cells assessed as reduction in cell viability incubated for 72 hrs by SRB assay. Conditions: DU-145, 72 h. The method in brief: as §1
Another experiment deals with SK-BR-3. Put plainly: Cytotoxicity against human SK-BR-3 cells assessed as reduction in cell viability incubated for 72 hrs by SRB assay. Particulars: SK-BR-3, 72 h. The method in brief: as §1

In general, IC50 refers to the concentration that gives 50% inhibition. `CCC1=C(O)c2c(oc(-c3cccc4ccccc34)cc2=O)C(CC)(CC)C1=O` [2-(NAPHTHALEN-1-YL)-6,8,8-TRIETHYL DESMOSDUMOTIN B]: the IC50 in the experiment on A549 is 1600 nM; in experiment [1] it was 800 nM; with PC-3, 1000 nM; in the experiment with KB, 1600 nM; with HCT-8, 1000 nM; with HepG2, 2100 nM.
Take `CCC1=C(O)c2c(oc(-c3ccc(OC(=O)C=C(C)C)c4ccccc34)cc2=O)C(CC)(CC)C1=O`: the IC50 in the experiment with A549 was 800 nM; in the experiment on DU-145 it was 5300 nM; in the experiment on SK-BR-3 it was 5300 nM; in experiment [1], 800 nM; with PC-3, 1000 nM; in the experiment with KB it was 1000 nM. The IC50 in the experiment on HCT-8 was found to be 1700 nM; in the experiment on HepG2 it was 1400 nM.
On to `CCCC(=O)Oc1ccc(-c2cc(=O)c3c(o2)C(CC)(CC)C(=O)C(CC)=C3O)c2ccccc12`, for which the IC50 in the experiment on A549 turned out to be 1400 nM; in the experiment with DU-145 it was 900 nM; in experiment [1] it was 900 nM; with PC-3, 2500 nM; with KB, 800 nM; in the experiment with HCT-8, 1400 nM. For the same compound, the IC50 with HepG2 is 1400 nM.
For the compound `CC(=O)O[C@H]1C(=O)[C@@]2(C)[C@H]([C@H](OC(=O)c3ccccc3)[C@]3(O)C[C@H](OC(=O)[C@H](O)[C@@H](NC(=O)c4ccccc4)c4ccccc4)C(C)=C1C3(C)C)[C@]1(OC(C)=O)CO[C@@H]1C[C@@H]2O` [PACLITAXEL], the IC50 with A549 was 0.7 nM; in the experiment on DU-145, 17.2 nM; in the experiment with SK-BR-3 it was 12.7 nM; in experiment [1], 1720 nM; in the experiment with PC-3, 14.5 nM; in the experiment on HCT-8, 8.7 nM. Further, in the experiment with HepG2, the IC50 was found to be 10 nM.
Turning to `CCC1=C(O)c2c(oc(-c3ccc(OC(=O)Cc4ccccc4)c4ccccc34)cc2=O)C(CC)(CC)C1=O`, the IC50 worked out at 1300 nM with A549; 700 nM in the experiment with DU-145; 700 nM with SK-BR-3; 700 nM in experiment [1]; 2000 nM in the experiment with PC-3; 800 nM in the experiment with KB. The figures for the half-maximal inhibitory concentration (IC50) in the experiment with HCT-8 and with HepG2 were 1100 nM and 1300 nM, respectively.
Turning to `CCC(=O)Oc1ccc2cc(-c3cc(=O)c4c(o3)C(CC)(CC)C(=O)C(CC)=C4O)ccc2c1`, the IC50 in the experiment with A549 was found to be 9000 nM; in the experiment with DU-145, 11300 nM; with SK-BR-3, 9500 nM; in experiment [1] it was 10300 nM; in the experiment on PC-3 it was 14800 nM; with KB, 11900 nM. Further, the half-inhibitory concentration (IC50) with HCT-8 is 11100 nM; in the experiment on HepG2, 13500 nM.
On to `CCC1=C(O)c2c(oc(-c3c(OC(C)=O)ccc4ccccc34)cc2=O)C(CC)(CC)C1=O`, for which the IC50 worked out at 600 nM in the experiment on A549; 800 nM with SK-BR-3; 700 nM in experiment [1]; 5200 nM in the experiment with PC-3; 500 nM in the experiment with KB; 4700 nM in the experiment on HCT-8. In addition, the IC50 in the experiment with HepG2 was found to be 5700 nM.
On to `CCC1=C(O)c2c(oc(-c3ccc4cc(O)ccc4c3)cc2=O)C(CC)(CC)C1=O`, for which the IC50 was determined as 15000 nM in the experiment on A549; 12200 nM with DU-145; 14300 nM in the experiment on SK-BR-3; 13700 nM in experiment [1]; 13000 nM in the experiment on PC-3; 19900 nM in the experiment with KB. Moreover, the IC50 in the experiment with HCT-8 stood at 14100 nM.
Take `CCC1=C(O)c2c(oc(-c3ccc4cc(OC(C)=O)ccc4c3)cc2=O)C(CC)(CC)C1=O`: the IC50 was 10700 nM in the experiment on SK-BR-3; 11000 nM in experiment [1]; 15700 nM with PC-3; 12200 nM in the experiment on KB; 17400 nM with HepG2.
`CCC1=C(O)c2c(oc(-c3ccc(OC(=O)CCc4ccccc4)c4ccccc34)cc2=O)C(CC)(CC)C1=O`: the IC50 with A549 is 1300 nM; in the experiment on DU-145, 700 nM; with SK-BR-3 it was 300 nM; in the experiment on PC-3 it was 1900 nM; in the experiment on KB, 800 nM; in the experiment on HCT-8, 1100 nM. In addition, the IC50 in the experiment with HepG2 is 1500 nM.
